From ChEMBL document CHEMBL2346509, “Novel R-roscovitine NO-donor hybrid compounds as potential pro-resolution of inflammation agents” (2013)
The source made the active and inactive calls. No cut-off for these calls is given here.

Experiments:
[1] = system: Neutrophil; test: Induction of apoptosis in human neutrophils assessed as pre-necrotic cells at 3 to 10 uM after 6 hrs by annexin V/propidium iodide staining based flow cytometric analysis in presence of ODQ; assay type: functional, cell-based
In short: (§1)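 Human blood neutrophils at 5 × 10^6/mL in IMDM/0.1% BSA with antibiotics were pre-incubated for 15 min with L-NAME (prepared in IMDM) or with ODQ (10 μM; from a 10 mM stock in 0.01% NaOH). Test compounds were then added from DMSO stocks and cells cultured in duplicate at 37 °C, 5% CO2. Apoptosis was read by annexin V/PI flow cytometry.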

[2] = system: Neutrophil; test: Induction of apoptosis in human neutrophils assessed as pre-necrotic cells at 3 to 10 uM after 6 hrs by annexin V/propidium iodide staining based flow cytometric analysis in presence of L-NAME; assay type: functional, cell-based; in short: as §1
[3] = system: Neutrophil; test: Induction of apoptosis in human neutrophils assessed as pre-necrotic cells after 6 hrs by annexin V/propidium iodide staining based flow cytometric analysis; assay type: functional, cell-based
In short: (§2)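 Neutrophils isolated from peripheral blood of healthy volunteers (>96% purity), resuspended at 5 × 10^6/mL in IMDM with penicillin, streptomycin and 0.1% w/v BSA. Compounds from 50 mM DMSO stocks (final DMSO 0.04–0.12%) were added just before cells, in duplicate, at 37 °C, 5% CO2. Cells were stained with annexin V in Ca-containing HBSS on ice for 10 min in the dark, PI was added, and cells were analysed by flow cytometry. Diff-Quick morphology confirmed results.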

[4] = system: Neutrophil; test: Induction of apoptosis in human neutrophils at 10 uM by annexin V/propidium iodide staining based flow cytometric analysis; assay type: functional, cell-based; details: TDE = time-dependent effect; in short: as §2
[5] = system: Neutrophil; test: Induction of apoptosis in human neutrophils assessed as secondary necrosis at 10 uM after 8 hrs by annexin V/propidium iodide staining based flow cytometric analysis
[6] = system: Neutrophil; test: Induction of apoptosis in human neutrophils assessed as pre-necrotic cells at 3 uM after 6 hrs by annexin V/propidium iodide staining based flow cytometric analysis in presence of PTIO; assay type: functional, cell-based
In short: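 Healthy-volunteer neutrophils (>96% pure) at 5 × 10^6/mL in IMDM with 0.1% BSA and penicillin/streptomycin, 37 °C, 5% CO2, in duplicate. Co-incubated with the NO scavenger PTIO, made directly in IMDM. Final DMSO 0.04–0.12%. Cells stained with annexin V (1/500 in CaCl2–HBSS binding buffer) 10 min on ice in the dark, then PI added before flow cytometry.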

[7] = system: Neutrophil; test: Induction of apoptosis in human neutrophils assessed as cellular shrinkage and nuclear pyknosis at 3 uM after 6 hrs by light microscopy analysis; assay type: functional, cell-based
In short: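 Neutrophils isolated from healthy volunteers' citrated blood by dextran sedimentation and a density gradient (granulocytes at the 70:81 boundary, >96% pure). Cells at 5 × 10^6/mL in IMDM with penicillin/streptomycin and 0.1% BSA, 37 °C, 5% CO2, treated in duplicate. Final DMSO 0.04–0.12%. Cells cytocentrifuged, methanol-fixed 2 min, Diff-Quick stained, and scored for apoptotic morphology at 40× and 100×.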

[8] = system: Neutrophil; test: Induction of apoptosis in human neutrophils assessed as apoptotic cells at 3 uM after 6 hrs by annexin V/propidium iodide staining based flow cytometric analysis; assay type: functional; in short: as §2
[9] = system: Neutrophil; test: Induction of apoptosis in human neutrophils assessed as necrotic cells at 3 uM after 6 hrs by annexin V/propidium iodide staining based flow cytometric analysis; assay type: functional; in short: as §2
[10] = system: Neutrophil; test: Induction of apoptosis in human neutrophils assessed as viable cells at 3 uM after 6 hrs by annexin V/propidium iodide staining based flow cytometric analysis; assay type: functional; details: read-out: Activity; in short: as §2
[11] = system: Neutrophil; test: Induction of apoptosis in human neutrophils assessed as pre-necrotic cells at 3 uM after 6 hrs by annexin V/propidium iodide staining based flow cytometric analysis; assay type: functional; in short: as §2

| SMILES | Activity [1] | Activity [2] | Activity [3] | Activity [4] | Activity [5] | Activity [6] | Activity [7] | Activity [8] | Activity [9] | viability at 3 µM [10] | Activity [11] |
| --- | --- | --- | --- | --- | --- | --- | --- | --- | --- | --- | --- |
| CC[C@H](CO)Nc1nc(NCc2ccc(OCCCOC)cc2)c2ncn(C(C)C)c2n1 | Active | Active | Dose-dependent effect |  |  |  |  |  |  |  |  |
| CC[C@H](COC(=O)CCCO[N+](=O)[O-])Nc1nc(NCc2ccccc2)c2ncn(C(C)C)c2n1 | Active | Active | Dose-dependent effect | tde | Active |  |  |  |  |  |  |
| CC[C@H](CO)Nc1nc(NCc2ccc(OCc3nonc3C(N)=O)cc2)c2ncn(C(C)C)c2n1 |  |  | Dose-dependent effect |  |  |  |  |  |  |  |  |
| CC[C@H](CO)Nc1nc(NCc2ccccc2)c2ncn(C(C)C)c2n1 [SELICICLIB] | Active | Active |  | tde | Active | Active | Active | 6.98% | 0.386% | 92.6% | 0.033% |
| CC[C@H](CO)Nc1nc(NCc2ccc(OCCCO[N+](=O)[O-])cc2)c2ncn(C(C)C)c2n1 | Active | Active | Dose-dependent effect | tde | Active | inactive | Active | 86.9% | 0.63% | 12.5% | 0.017% |
| CN1C(=O)[C@]23CC4=CC=C[C@H](O)[C@H]4N2C(=O)[C@@]1(CO)SS3 |  |  |  |  |  | Active |  |  |  |  |  |
| CC[C@H](CO)Nc1nc(NCc2ccc(OCc3no[n+]([O-])c3C(N)=O)cc2)c2ncn(C(C)C)c2n1 | Active | Active | Dose-dependent effect | tde | Active |  |  |  |  |  |  |
